Screens: PubChem BioAssay, several laboratories
NRP1-CendR mod: modulators of CendR peptide binding to NRP-1, primary screen, biochemical, fluorescence polarization, uHTS; Neuropilin-1 (Homo sapiens), O14786; FAM-RPARPAR peptide binding to NRP-1; inhibition, % at 25 µM; actives 0.85% (n = 360,000); AID 602438, 2012;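 active = inhibition or corrected inhibition above about 18%, plus a signal ratio from 0.5 to 1.5, limit read from the data, passing the limit was not always enough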
PLC-gamma1 inh: PLC-gamma1 enzyme inhibitors, primary screen, biochemical, fluorescence, purified enzyme | actives 0.84% (n = 370,000) | fluorogenic substrate | 1-phosphatidylinositol 4,5-bisphosphate phosphodiesterase gamma-1 (Homo sapiens), P19174 | AID 720700, 2013 | inhibition, % at 12.2 µM; in the data active = inhibition above about 9.5%
Target sequence (P19174 whole entry, looked up): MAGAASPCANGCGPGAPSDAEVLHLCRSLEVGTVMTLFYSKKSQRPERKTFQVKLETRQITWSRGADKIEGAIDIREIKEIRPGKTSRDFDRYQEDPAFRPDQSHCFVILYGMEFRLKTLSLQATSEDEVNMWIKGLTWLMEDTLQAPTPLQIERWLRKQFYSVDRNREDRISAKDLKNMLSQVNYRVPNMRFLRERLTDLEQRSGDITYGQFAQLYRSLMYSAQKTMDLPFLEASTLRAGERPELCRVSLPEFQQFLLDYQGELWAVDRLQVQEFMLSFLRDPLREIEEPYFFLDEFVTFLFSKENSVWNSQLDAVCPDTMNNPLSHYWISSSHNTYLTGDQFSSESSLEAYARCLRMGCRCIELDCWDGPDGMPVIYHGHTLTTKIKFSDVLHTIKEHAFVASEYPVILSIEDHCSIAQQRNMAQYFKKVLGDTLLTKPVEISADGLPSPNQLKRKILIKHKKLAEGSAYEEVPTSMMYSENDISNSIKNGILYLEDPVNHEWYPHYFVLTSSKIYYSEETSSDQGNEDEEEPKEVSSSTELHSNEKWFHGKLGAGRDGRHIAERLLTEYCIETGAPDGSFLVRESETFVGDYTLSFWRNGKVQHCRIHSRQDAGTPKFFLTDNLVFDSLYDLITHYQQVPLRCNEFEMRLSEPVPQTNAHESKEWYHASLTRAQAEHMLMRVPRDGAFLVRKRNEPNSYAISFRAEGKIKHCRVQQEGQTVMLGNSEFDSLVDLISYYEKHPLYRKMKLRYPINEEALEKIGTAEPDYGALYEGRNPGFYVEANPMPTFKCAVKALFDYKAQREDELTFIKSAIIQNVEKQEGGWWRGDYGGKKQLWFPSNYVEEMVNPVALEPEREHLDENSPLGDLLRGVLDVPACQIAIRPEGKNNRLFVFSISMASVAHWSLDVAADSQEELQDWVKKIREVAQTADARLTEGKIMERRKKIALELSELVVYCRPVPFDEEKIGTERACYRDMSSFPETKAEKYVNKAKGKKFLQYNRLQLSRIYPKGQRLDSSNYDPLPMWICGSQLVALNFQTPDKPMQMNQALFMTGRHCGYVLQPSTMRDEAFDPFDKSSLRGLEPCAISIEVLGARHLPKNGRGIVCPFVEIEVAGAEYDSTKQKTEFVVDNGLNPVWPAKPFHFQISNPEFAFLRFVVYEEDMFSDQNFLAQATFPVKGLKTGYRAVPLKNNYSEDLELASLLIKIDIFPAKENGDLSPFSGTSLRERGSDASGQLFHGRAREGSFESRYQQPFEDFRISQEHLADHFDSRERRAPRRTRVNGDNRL
KLK7 zymogen act: proKLK7 zymogen activators, primary screen, biochemical, fluorescence intensity; Kallikrein-7 (Homo sapiens), P49862; purified proKLK7, EDANS-DABCYL substrate fluorescence; 100% is mature enzyme control, 0% vehicle; activation, % at 7 µM; actives 0.9% (n = 370,000); AID 652039, 2013;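 active = activation above the mean of all tested compounds plus 3 SD, computed per campaign excluding outliers beyond control limits, cut at about 13% in these data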
PLC-beta3 inh: human PLC-beta3 inhibitors, primary screen, biochemical, fluorescence | actives 0.18% (n = 370,000) | Purified PLC-beta3, fluorogenic substrate | inhibition, % at 12.2 µM | AID 720704, 2013 | 1-phosphatidylinositol 4,5-bisphosphate phosphodiesterase beta-3 (Homo sapiens), Q01970; in the data active = inhibition above about 11%
DDE Tn6 FP inh: inhibitors of Tn6 peptide binding to fibrin DD(E), primary screen, biochemical, fluorescence polarization, human fibrin, Tn6 probe. Fibrin DD(E) TRITC-Tn6 fluorescence polarization displacement. actives 0.21% (n = 370,000). inhibition, % at 8.3 µM. Fibrinogen beta chain (Homo sapiens), P02675;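 active = inhibition above a per-campaign cutoff: mean of compounds within control limits plus 3 SD, cut at about 15% in these data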
Tn7 DDE FP: inhibitors of Tn7 peptide binding to fibrin DD(E), primary screen, biochemical, fluorescence polarization, human fibrin, Tn7 probe; Fibrinogen beta chain (Homo sapiens), P02675; FP displacement of FITC-Tn7 peptide from fibrin DD(E); 0% = median of compound wells per plate; inhibition, % at 8.3 µM; actives 0.13% (n = 370,000); AID 720508, 2013;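 active = inhibition above the mean of compounds falling within the control limits plus 3 SD of them, cut at about 14% in these data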
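Assay system: human fibrin DD(E). Input: DD(E) 2 µM final. Medium: Tris buffer with calcium and detergent, pH 7.8. Compound dosing: single point at 8.3 µM. Timing: 10 min plus 3 h, room temperature. Technique: fluorescence polarization of the labelled Tn7 tracer. Read-out: percent inhibition. Replicates: singlicate testing.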
Each line names hits and unclear results; the compound was inactive in the other large screens. Shown are actives, neighbours in structure and some others; about 3% of the full set was active somewhere.

O=[N+]([O-])c1ccc(N2CCN(Cc3ccccc3)CC2)c(S(=O)(=O)N2CCOCC2)c1	NRP1-CendR mod 30.3
Cc1ccc(NC(=O)[C@H](CC(C)C)NC(=O)[C@@H]2Cc3ccccc3CN2)cc1	NRP1-CendR mod 21
COc1ccc2nc(NC(=S)N(C)C)sc2c1	PLC-gamma1 inh 15
CN(Cc1ccccc1)S(=O)(=O)c1cccc(C(=O)OCc2ccc(Oc3ccccc3)cc2)c1	none (no result: NRP1-CendR mod)
CC1CN(S(=O)(=O)c2cc(C(=O)NC(C)c3cccnc3)ccc2Cl)CC(C)O1 (stereo unspecified)	NRP1-CendR mod 20
CCC(CC)NC(=O)O[C@H]1CC[C@@]23CCCN2C(=O)CCC[C@H]3[C@H]1C	none (no result: NRP1-CendR mod, KLK7 zymogen act)
CC(Sc1nnc(-c2ccc(C(C)(C)C)cc2)n1C)C(N)=O (stereo unspecified)	NRP1-CendR mod 23.7
CC(C)CNc1oc(-c2ccccc2Cl)nc1C#N	NRP1-CendR mod 26
Cc1ccc(NC(=O)CNC(=O)c2cccc(Cl)c2)nc1	none
CCCC(=O)Nn1cnc2c(c1=O)C1(CCCC1)Cc1ccccc1-2	NRP1-CendR mod 25
COCc1c(C(=O)OCC(=O)c2c(N)n(CC(C)C)c(=O)n(C)c2=O)oc2ccccc12	none
COc1ccc(C(=O)Nn2c(SCc3cccc([N+](=O)[O-])c3)nc3ccccc3c2=O)cc1	none
N#CCC[C@H]1CC[C@]2(CCCN(C(=O)C3CCCCC3)C2)O1	none (no result: NRP1-CendR mod)
CCCCC[C@@H](C)N1C[C@H](COCc2ccccc2)Oc2cc(N3CC[C@H](O)C3)ccc2S1(=O)=O	NRP1-CendR mod 20
CCCC(C)NC(=O)CC1Oc2ccccc2NC1=O (stereo unspecified)	none (no result: NRP1-CendR mod)
Cc1nc(SCc2ccc(C(=O)O)cc2)nc2c1CCCC2	NRP1-CendR mod 42
CC(=O)NC1C(=O)N(CCc2ccccc2)c2ccc(Br)cc21 (stereo unspecified)	NRP1-CendR mod 35
O=C(c1ccc2c(c1)C(=O)NC2=O)c1ccc2c(c1)C(=O)NC2=O	none (no result: NRP1-CendR mod)
CC(O)C(NC=C1C(=O)OC(C)(C)OC1=O)C(=O)O (stereo unspecified)	NRP1-CendR mod 29
O=C(NC1CCCCN(Cc2cccc(C(F)(F)F)c2)C1=O)C1C2CC3CC(C2)CC1C3 (stereo unspecified)	none (no result: NRP1-CendR mod)
O=S(=O)(NCc1ccc(F)cc1)c1ccc(-n2cccn2)cc1	NRP1-CendR mod 21
CC(=O)N1CCN(C2=NC(=O)N(c3ccc(Br)cc3)C(=O)C2)CC1	none (no result: NRP1-CendR mod)
O=C(NC1CCCCN(Cc2ccc(OC(F)(F)F)cc2)C1=O)c1ccc2ccccc2c1 (stereo unspecified)	none (no result: NRP1-CendR mod)
Cc1ccc2c(CN3CCN(Cc4ccc5c(c4)OCO5)CC3)cc(=O)oc2c1C	none
COc1ccc(C(C)(C)C)cc1NC(=O)CCc1c(C)noc1C	NRP1-CendR mod 28
CCCCOc1ccc(C(=O)N/C(=C/C=C/c2ccccc2)C(=O)O)cc1	NRP1-CendR mod 21
O=C(NC1CCCCN(Cc2ccc(Cl)cc2)C1=O)c1ccc(-c2ccccc2)cc1 (stereo unspecified)	none (no result: NRP1-CendR mod)
CCCN1CCS(=O)(=O)N(Cc2cn(Cc3ccc(Cl)cc3)nn2)C(C(=O)OC)C1 (stereo unspecified)	none (no result: NRP1-CendR mod)
O=c1c2ccccc2[nH]c2ccc(O)cc12	none
O=C1OCCN1C(=O)[C@H]1[C@H](c2ccc(F)cc2)C(c2cccc(Cl)c2)=NN1c1ccccc1	none
CCOC(=O)C1=C[C@@H](C(C)(C)C)N(S(=O)(=O)c2ccc([N+](=O)[O-])cc2)[C@H]1c1cccc(Cl)c1	none (no result: NRP1-CendR mod)
COc1ccc2nc(NC(=O)CN3CCOCC3)sc2c1	NRP1-CendR mod 21
CCCc1ccc(C2C3=C(CC(C)(C)CC3=O)NC3=C2C(=O)c2ccccc23)cc1 (stereo unspecified)	PLC-gamma1 inh 10
